We go through six compounds from paper PMC10878326 (Cell chemical biology, 2023).

Experiment [1] deals with lipid droplets in uninfected HC-04 cells. Briefly: HCS LipidTOX lipid droplet staining in uninfected HC-04 cells. Format: cell-based, human.
Experiment [2] relates to P. berghei infected HepG2 cells. Briefly: Cell Painting morphological profile compared with landmark compound set. Format: cell-based, human.
Experiment [3] relates to P. berghei schizonts in HC-04 cells. Briefly: Confocal imaging of P. berghei infected HC-04 cells treated with compound. Type of experiment: cell-based, Plasmodium berghei. The following applies: HC-04, 1x and 2x IC50, 48 hpi. The method, boiled down: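 HC-04 cells were seeded at 16,000 cells/well on poly-L-lysine-coated chamber slides and pretreated 24 h with test compound, NR1D2 inhibitor or DMSO. They were then infected with P. berghei Luc sporozoites (MOI 1:1), with treatment kept to 48 hpi. Cells were fixed in 4% PFA, permeabilised with 0.1% Triton X-100 and blocked in 1% BSA. Staining: anti-UIS4 1:1000 overnight at 4 °C, anti-NR1D2 1:500, LipidTOX 1:500 and DAPI. Imaging was at 63x oil. Merozoites per schizont were counted. Two biological replicates; one-way ANOVA with Dunnett's test.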

A further experiment concerns NR1D2. Kind of experiment: Western blot of NR1D2 protein in uninfected HC-04 cells. The note with it: uninfected HC-04, 1x to 10x IC50, 48 hours. Type of experiment: cell-based, human. The method in brief: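 Uninfected HC-04 cells were exposed 48 h to varying concentrations of test compound or NR1D2 inhibitor, then lysed. Protein was measured by DC assay, resolved by SDS-PAGE and transferred to nitrocellulose. Blots were blocked 1 h in 5% blocker and probed with anti-NR1D2 at 1:1000. Levels were expressed relative to beta actin.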

The subject of a further experiment is NR1D2 transcript. Briefly: qPCR of NR1D2 transcript in treated HC-04 cells. Format: cell-based, human. The note with it: HC-04, post treatment 48h. The method in brief:
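HC-04 cells were treated 48 h with varying concentrations of test compound or NR1D2 inhibitor. Cells were harvested, RNA was extracted, and NR1D2 transcript was quantified by qPCR with gene-specific primers.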

The test system of experiment [4] is P. berghei in NR1D2 knockdown lines. Kind of experiment: Parasite development IC50 shift in NR1D2 shRNA knockdown cells. Type of experiment: cell-based, Plasmodium berghei. The note with it: stable shRNA knockdown, luciferase after 48 hours.
Experiment [5] relates to P. falciparum asexual blood stages. The following applies: cited from earlier work.
The next experiment concerns the target P. berghei liver stages. Briefly: P. berghei luciferase liver stage assay. Format: cell-based, Plasmodium berghei. The note with it: IC50 used to set 1x and 2x treatment of HC-04 cells.

In the case of `CC1(C)c2nc(-c3ccc(F)cc3)c(Nc3ccc(Cl)cc3)n2CCN1C(=O)CN` [GNF179], the “HCS lipid tox staining intensities” value in experiment [1] is on record as “did not observe any significant changes”.
On to `O=C1C(O)=C([C@H]2CC[C@H](c3ccc(Cl)cc3)CC2)C(=O)c2ccccc21` [atovaquone], for which, in experiment [1], the “HCS lipid tox staining intensities” value was “did not observe any significant changes”.
With `Cc1cccc2sc(C(=O)NCc3cccc(NS(N)(=O)=O)c3)c(Cl)c12` [MMV1452174], the “HCS lipid tox staining intensities” value in experiment [1] is given as “did not observe any significant changes”. Moreover, the “morphological profile similarity / inferred host pathway” value in experiment [2] was “potential modulator of the host S1P pathway”.
For the compound `CN1CCN(Cc2cc(CNC3(c4ccccc4F)CCCC3)ccc2O)CC1` [ARN5187, reference compound], in experiment [3], the “number of merozoites per schizont relative to DMSO” value is reported as “lower number of merozoites per schizont”. The “NR1D2 protein expression level (western blot)” value (shortened to “NR1D2 protein expression level”) with NR1D2 is reported as “no changes in protein expression levels”.
For the compound `Cc1cc(C(=O)Oc2ccccc2C(N)=O)c(C)n1Cc1ccco1` [MMV1088447], in experiment [3], the “number of merozoites per schizont relative to DMSO” value was “significant reduction” and the “parasite size relative to DMSO controls” value is listed as “smaller”. For the same compound, in the experiment on NR1D2, the “NR1D2 protein expression level” value was “dose dependent reduction”. In addition, in the experiment on NR1D2 transcript, the “NR1D2 RNA expression levels” value was “no significant changes”. For the same compound, the “difference in IC50 in NR1D2 knockdown lines relative to wild type cells” value in experiment [4] is on record as “did not see any differences”. The “activity against asexual blood stages” value in experiment [5] was “little activity”. In experiment [2], the “morphological profile similarity / inferred host pathway” value is “phenocopied treatment with tamoxifen, endoxifen and lichochalcone A”. On P. berghei liver stages, this compound had an IC50 of 1050 ± 290 nM.
For `N#CC(C(=O)c1cc(S(=O)(=O)N2CCc3ccccc3C2)ccc1Cl)c1ccccn1` (stereo not shown) [MMV1346624], in experiment [3], the “number of merozoites per schizont relative to DMSO” value is listed as “significant reduction” and the “parasite size relative to DMSO controls” value is reported as “smaller”. For the same compound, in the experiment with NR1D2, the “NR1D2 protein expression level” value was “dose dependent reduction”. The “NR1D2 RNA expression levels” value in the experiment with NR1D2 transcript is “no significant changes”. In addition, in experiment [4], the “difference in IC50 in NR1D2 knockdown lines relative to wild type cells” value is given as “did not see any differences”. Further, the “activity against asexual blood stages” value in experiment [5] is on record as “little activity”. Besides, the “morphological profile similarity / inferred host pathway” value in experiment [2] was “phenocopied treatment with tamoxifen, endoxifen and lichochalcone A”. Further, the IC50 against P. berghei liver stages is 1040 ± 730 nM.
